Experimental data taken from ChEMBL document CHEMBL1127783, “Sugar-linked dithiocarbamates as modulators of metabolic and genotoxic properties of N-nitroso compounds” (J Med Chem, 1994).
Several values for one entry are separate records, joined by “and”; a condition that tells them apart may be missing. Equal entries are not always repeated.

Legend:
Rattus norvegicus [1] = organism: Rattus norvegicus; experiment: Tested in vitro for N-nitrosodimethylamine (NDMA) demethylase activity at 0.5 mM for 2 mM concentration of acetaldehyde; assay type: functional
Outline: (§1)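 Liver microsomal fraction from untreated male Sprague–Dawley rats with NADPH-generating system. NDMA substrate 0.1–1 mM; test compound 2–20 mM or DDTC 2 mM added. Formaldehyde and acetaldehyde formed measured as (2,4-dinitrophenyl)hydrazones. Mean ± SD of three separate experiments.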

Rattus norvegicus [2] = organism: Rattus norvegicus; experiment: Tested in vitro for N-nitrosodimethylamine (NDMA) demethylase activity at 0.5 mM for 2 mM concentration of formaldehyde; assay type: functional; outline: as §1
Rattus norvegicus [3] = organism: Rattus norvegicus; experiment: Tested in vitro for N-nitrosodimethylamine (NDMA) demethylase activity at 2 mM for 0 mM concentration of acetaldehyde; assay type: functional; outline: as §1
Rattus norvegicus [4] = organism: Rattus norvegicus; experiment: Tested in vitro for N-nitrosodimethylamine (NDMA) demethylase activity at 2 mM for 5 mM concentration of formaldehyde; assay type: functional; outline: as §1
Rattus norvegicus [5] = organism: Rattus norvegicus; experiment: Tested in vitro for N-nitrosodimethylamine (NDMA) demethylase activity at 2 mM for 5 mM concentration of acetaldehyde; assay type: functional; outline: as §1
Rattus norvegicus [6] = organism: Rattus norvegicus; experiment: Tested in vitro for N-nitrosodimethylamine (NDMA) demethylase activity at 1 mM for 2 mM concentration of acetaldehyde; assay type: functional; outline: as §1
[7] = Tested for the half life period in beta glucosidase at pH of 7.4; 6-12 days; assay type: ADME; conditions: pH 7.4
Rattus norvegicus [8] = experiment: Tested for steady state volume of distribution (Vss) after intravenous bolus administration of 100 mg/kg in rat 2; assay type: ADME, organism-based; design: dose 100 mg/kg, route intravenous; conditions: in vivo
Outline: (§2)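 Rats (two per compound) were catheterised in the jugular vein under chloral hydrate. A 100 mg/kg iv bolus was given through the catheter, followed by a saline rinse. Serial blood samples (250–300 μL) were collected into heparinized tubes and centrifuged for plasma. Each rat's plasma concentration–time data were fitted by nonlinear regression to a compartment model to derive AUC, MRT, CL, Vss and phase half-lives. Body weight was recorded for each rat.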

Rattus norvegicus [9] = experiment: Tested for body weight after intravenous bolus administration of 100 mg/kg in rat 1; assay type: ADME, organism-based; design: dose 100 mg/kg, route intravenous; conditions: in vivo; outline: as §2
Rattus norvegicus [10] = experiment: Tested for area under the curve (AUC) after intravenous bolus administration of 100 mg/kg in rat 2; assay type: ADME, organism-based; design: dose 100 mg/kg, route intravenous; conditions: in vivo; outline: as §2
Rattus norvegicus [11] = experiment: Tested for cumulative urinary excretion following intraperitoneal dose of 100 mg/kg in rat at 8-24 h; assay type: functional, Urine
Outline: (§3)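 Rats (five per group) were given a single 100 mg/kg dose ip or as an iv bolus. Each was housed alone in a metabolism cage, and urine was collected over 0–8 h and 8–24 h. Parent compound and the monosaccharide-linked metabolite in urine were quantified and reported as cumulative % of dose, mean ± SD.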

[12] = Tested for the half life period in phosphate buffer at pH of 7.4; Stable; assay type: ADME; conditions: pH 7.4
Rattus norvegicus [13] = experiment: Tested for total body clearance (CL) after intravenous bolus administration of 100 mg/kg in rat 2; assay type: ADME, organism-based; design: dose 100 mg/kg, route intravenous; conditions: in vivo; outline: as §2
Rattus norvegicus [14] = experiment: Tested for cumulative urinary excretion following intraperitoneal dose of 100 mg/kg in rat at 8-24 hr was recovered; assay type: functional, Urine; outline: as §3
Rattus norvegicus [15] = experiment: Tested ex vivo for analysis of DNA single-strand breaks in primary rat hepatocyte by oral treatment of NaCl during second gavage, 2 hr after first gavage.; assay type: functional
Outline: (§4)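 Fasted rats given a first gavage of 0.5 mmol/kg test agent or saline, then NDEA (1.4 mg/kg) or saline by a second gavage 2 h later, both in 10 mL NaCl/kg. At 1 h after the second gavage, hepatocytes were isolated by two-step in situ perfusion under metophane anaesthesia. Alkaline filter elution: 1.5 × 10⁶ cells/filter, lysis at pH 10 with SDS/proteinase K, ten elution fractions, DNA measured by Hoechst 33258 fluorescence. Readout is control minus treated % DNA retained on filter; n = 6.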

Rattus norvegicus [16] = experiment: Tested for mean residence time (MRT) after intravenous bolus administration of 100 mg/kg in rat 2; assay type: ADME, organism-based; design: dose 100 mg/kg, route intravenous; conditions: in vivo; outline: as §2
Rattus norvegicus [17] = organism: Rattus norvegicus; experiment: Tested in vitro for N-nitrosodimethylamine (NDMA) demethylase activity at 2 mM for 0 mM concentration of formaldehyde; assay type: functional; outline: as §1
Rattus norvegicus [18] = experiment: Tested for body weight after intravenous bolus administration of 100 mg/kg in rat 2; assay type: ADME, organism-based; design: dose 100 mg/kg, route intravenous; conditions: in vivo; outline: as §2
Rattus norvegicus [19] = organism: Rattus norvegicus; experiment: Tested in vitro for N-nitrosodimethylamine (NDMA) demethylase activity at 0.1 mM for 0 mM concentration of formaldehyde; assay type: functional; outline: as §1
Rattus norvegicus [20] = organism: Rattus norvegicus; experiment: Tested in vitro for N-nitrosodimethylamine (NDMA) demethylase activity at 2 mM for 2 mM concentration of formaldehyde; assay type: functional; outline: as §1
[21] = Tested for half -life alpha after intravenous bolus administration of 100 mg/kg in rat 1; assay type: ADME, organism-based; design: dose 100 mg/kg, route intravenous; conditions: in vivo, read-out: T1/2 alpha; outline: as §2
Rattus norvegicus [22] = organism: Rattus norvegicus; experiment: Tested in vitro for N-nitrosodimethylamine (NDMA) demethylase activity at 0.1 mM for 0 mM concentration of acetaldehyde; assay type: functional; outline: as §1
[23] = Tested for half life gamma after intravenous bolus administration of 100 mg/kg in rat 2; assay type: ADME, organism-based; design: dose 100 mg/kg, route intravenous; conditions: in vivo, read-out: T1/2 gamma; outline: as §2
Rattus norvegicus [24] = experiment: Tested ex vivo for analysis of DNA single-strand breaks in primary rat hepatocyte by oral treatment of NDEA during second gavage, 2 hr after first gavage.; assay type: functional; outline: as §4
[25] = Tested for half life gamma after intravenous bolus administration of 100 mg/kg in rat 1; assay type: ADME, organism-based; design: dose 100 mg/kg, route intravenous; conditions: in vivo, read-out: T1/2 gamma; outline: as §2
Rattus norvegicus [26] = experiment: Tested for area under the curve (AUC) after intravenous bolus administration of 100 mg/kg in rat 1; assay type: ADME, organism-based; design: dose 100 mg/kg, route intravenous; conditions: in vivo; outline: as §2
Rattus norvegicus [27] = experiment: Tested for cumulative urinary excretion following intravenous bolus dose of 100 mg/kg in rat at 8-24 h was recovered; assay type: functional, Urine; outline: as §3
Rattus norvegicus [28] = organism: Rattus norvegicus; experiment: Tested in vitro for N-nitrosodimethylamine (NDMA) demethylase activity at 0.1 mM for 2 mM concentration of formaldehyde; assay type: functional; outline: as §1
Rattus norvegicus [29] = experiment: Tested for cumulative urinary excretion following intravenous bolus dose of 100 mg/kg in rat at 8-24 h; assay type: functional, Urine; outline: as §3
[30] = Tested for half life beta after intravenous bolus administration of 100 mg/kg in rat 2; assay type: ADME, organism-based; design: dose 100 mg/kg, route intravenous; conditions: in vivo, read-out: T1/2 beta; outline: as §2
Rattus norvegicus [31] = experiment: Tested ex vivo for analysis of DNA single-strand breaks in primary rat hepatocyte by oral treatment of NaCl during first gavage; assay type: functional; outline: as §4
Rattus norvegicus [32] = organism: Rattus norvegicus; experiment: Tested in vitro for N-nitrosodimethylamine (NDMA) demethylase activity at 1 mM for 2 mM concentration of formaldehyde; assay type: functional; outline: as §1
Rattus norvegicus [33] = experiment: Tested for cumulative urinary excretion following intraperitoneal dose of 100 mg/kg in rat at 0-8 h; assay type: functional, Urine; outline: as §3
Rattus norvegicus [34] = experiment: Tested for half life beta after intravenous bolus administration of 100 mg/kg in rat 1; assay type: ADME, organism-based; design: dose 100 mg/kg, route intravenous; conditions: in vivo; outline: as §2
Rattus norvegicus [35] = experiment: Tested for cumulative urinary excretion following intraperitoneal dose of 100 mg/kg in rat at 0-8 hr was recovered; assay type: functional, Urine; outline: as §3
[36] = Tested for half -life alpha after intravenous bolus administration of 100 mg/kg in rat 2; assay type: ADME, organism-based; design: dose 100 mg/kg, route intravenous; conditions: in vivo, read-out: T1/2 alpha; outline: as §2
Rattus norvegicus [37] = experiment: Tested for steady state volume of distribution (Vss) after intravenous bolus administration of 100 mg/kg in rat 1; assay type: ADME, organism-based; design: dose 100 mg/kg, route intravenous; conditions: in vivo; outline: as §2
Rattus norvegicus [38] = organism: Rattus norvegicus; experiment: Tested in vitro for N-nitrosodimethylamine (NDMA) demethylase activity at 2 mM for 20 mM concentration of formaldehyde; assay type: functional; outline: as §1
Rattus norvegicus [39] = organism: Rattus norvegicus; experiment: Tested in vitro for N-nitrosodimethylamine (NDMA) demethylase activity at 0.1 mM for 2 mM concentration of acetaldehyde; assay type: functional; outline: as §1
Rattus norvegicus [40] = experiment: Tested for cumulative urinary excretion following intravenous bolus dose of 100 mg/kg in rat at 0-8 hr was recovered; assay type: functional, Urine; outline: as §3
Rattus norvegicus [41] = experiment: Tested for total body clearance (CL) after intravenous bolus administration of 100 mg/kg in rat 1; assay type: ADME, organism-based; design: dose 100 mg/kg, route intravenous; conditions: in vivo; outline: as §2
Rattus norvegicus [42] = experiment: Tested for cumulative urinary excretion following intravenous bolus dose of 100 mg/kg in rat at 0-8 h; assay type: functional, Urine; outline: as §3
Rattus norvegicus [43] = experiment: Tested ex vivo for analysis of DNA single-strand breaks in primary rat hepatocyte by oral treatment of NDEA during first gavage; assay type: functional
[44] = Tested for the half life period in alpha glucosidase at pH of 7.4; 9-18 days; assay type: ADME; conditions: pH 7.4
Rattus norvegicus [45] = experiment: Tested for mean residence time (MRT) after intravenous bolus administration of 100 mg/kg in rat 1; assay type: ADME, organism-based; design: dose 100 mg/kg, route intravenous; conditions: in vivo; outline: as §2
Rattus norvegicus [46] = organism: Rattus norvegicus; experiment: Tested in vitro for N-nitrosodimethylamine (NDMA) demethylase activity at 2 mM for 2 mM concentration of acetaldehyde; assay type: functional; outline: as §1

half-life [7]: 144 h | Vss (Rattus norvegicus [8]): 0.1848 L/kg | AUC (Rattus norvegicus [10]): 11.4 uM min l-1 | T1/2 [12]: Stable | Clearance (Rattus norvegicus [13]): 42.1 mL/min/kg | MRT (Rattus norvegicus [16]): 43.8 min | half-life [21]: 3.7 min | half-life [23]: 129 min | half-life [25]: 88.8 min | AUC (Rattus norvegicus [26]): 17.6 uM min l-1 | half-life [30]: 23.6 min | T1/2 beta (Rattus norvegicus [34]): 19.3 min | half-life [36]: 5.2 min | Vss (Rattus norvegicus [37]): 0.1526 L/kg | Clearance (Rattus norvegicus [41]): 25.5 mL/min/kg | half-life [44]: 216 h | MRT (Rattus norvegicus [45]): 59.8 min
Compound: CCN(CC)C(=S)SC1OC(CO)C(O)C(O)C1O (stereo not given)
Acetaldehyde (Rattus norvegicus [1]): 8.5 nM (mg of protein)-1 | Formaldehyde (Rattus norvegicus [2]): 9 nM (mg of protein)-1 | Acetaldehyde (Rattus norvegicus [3]): 0 nM (mg of protein)-1 | Formaldehyde (Rattus norvegicus [4]): 11.9 nM (mg of protein)-1 | Acetaldehyde (Rattus norvegicus [5]): 25.9 nM (mg of protein)-1 | Acetaldehyde (Rattus norvegicus [6]): 4.3 nM (mg of protein)-1 | Body weight (Rattus norvegicus [9]): 140 g | Excretion (Rattus norvegicus [11]): 2.2 % of dose | Excretion (Rattus norvegicus [14]): 1 % of dose | DNA on filter (Rattus norvegicus [15]): 58 | Viability (Rattus norvegicus [15]): 100% | Formaldehyde (Rattus norvegicus [17]): 15 nM (mg of protein)-1 | Body weight (Rattus norvegicus [18]): 150 g | Formaldehyde (Rattus norvegicus [19]): 4.6 nM (mg of protein)-1 | Formaldehyde (Rattus norvegicus [20]): 14.7 nM (mg of protein)-1 | Acetaldehyde (Rattus norvegicus [22]): 0 nM (mg of protein)-1 | DNA on filter (Rattus norvegicus [24]): 77 | Viability (Rattus norvegicus [24]): 106% | Excretion (Rattus norvegicus [27]): 1.2 % of dose | Formaldehyde (Rattus norvegicus [28]): 1.2 nM (mg of protein)-1 | Excretion (Rattus norvegicus [29]): 1.5 % of dose | DNA on filter (Rattus norvegicus [31]): 60 | Viability (Rattus norvegicus [31]): 82% | Formaldehyde (Rattus norvegicus [32]): 6.2 nM (mg of protein)-1 | Excretion (Rattus norvegicus [33]): 31.2 % of dose | Excretion (Rattus norvegicus [35]): 21 % of dose | Formaldehyde (Rattus norvegicus [38]): 1.5 nM (mg of protein)-1 | Acetaldehyde (Rattus norvegicus [39]): 10.9 nM (mg of protein)-1 | Excretion (Rattus norvegicus [40]): 13.1 % of dose | Excretion (Rattus norvegicus [42]): 34.5 % of dose | DNA on filter (Rattus norvegicus [43]): 74 | Viability (Rattus norvegicus [43]): 92% | Acetaldehyde (Rattus norvegicus [46]): 13.8 nM (mg of protein)-1 and 31.5 nM (mg of protein)-1
